Results published in ChEMBL document CHEMBL1146062, “Synthesis of 3-benzyl-2-substituted quinoxalines as novel monoamine oxidase A inhibitors” (Bioorg Med Chem Lett, 2006).

What follows are compounds tested on Mus musculus (assay: Toxicity in mouse upto 125 mg/kg administered by parenteral route). Conditions: in vivo.
Assay type: organism-based
Design: dose 125 mg/kg

Row | Compound | Activity
1 | NNc1nc2ccccc2nc1Cc1ccccc1 | Non-toxic
2 | CNCCNc1nc2ccccc2nc1Cc1ccccc1 | Non-toxic
3 | NNc1nc2ccccc2nc1Cc1ccc(Cl)cc1 | Non-toxic
4 | Clc1ccc(Cc2nc3ccccc3nc2NCCN2CCOCC2)cc1 | Non-toxic
5 | OCCNc1nc2ccccc2nc1Cc1ccccc1 | Non-toxic
6 | NNc1nc2cc(Cl)c(Cl)cc2nc1Cc1ccccc1 | Non-toxic
7 | c1ccc(Cc2nc3ccccc3nc2NCCN2CCOCC2)cc1 | Non-toxic
8 | Clc1cc2nc(Cc3ccccc3)c(NCCN3CCOCC3)nc2cc1Cl | Non-toxic

The compounds below were run against T1, Amine oxidase [flavin-containing] A (Rattus norvegicus, UniProt P21396) (assay: Inhibition of rat liver mitochondria MAOA). Conditions: not given.
T1 sequence (P21396 whole entry): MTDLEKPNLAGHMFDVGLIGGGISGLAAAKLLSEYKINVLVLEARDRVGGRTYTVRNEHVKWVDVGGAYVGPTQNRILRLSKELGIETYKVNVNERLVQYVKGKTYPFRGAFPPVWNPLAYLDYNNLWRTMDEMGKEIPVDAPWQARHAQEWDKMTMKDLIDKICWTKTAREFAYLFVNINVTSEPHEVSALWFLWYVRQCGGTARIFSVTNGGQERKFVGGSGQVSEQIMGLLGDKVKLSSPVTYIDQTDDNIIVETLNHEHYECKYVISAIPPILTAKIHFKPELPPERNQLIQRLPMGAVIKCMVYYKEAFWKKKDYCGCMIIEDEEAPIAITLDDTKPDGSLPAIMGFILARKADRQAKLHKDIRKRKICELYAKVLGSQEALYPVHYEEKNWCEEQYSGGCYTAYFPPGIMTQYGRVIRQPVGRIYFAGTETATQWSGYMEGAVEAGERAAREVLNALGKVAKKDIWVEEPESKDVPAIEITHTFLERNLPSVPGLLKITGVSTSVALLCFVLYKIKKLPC
Summary of the method: (§1)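 MAO-A activity was measured in rat liver mitochondria with serotonin (5HT) as substrate. Test compounds were used at a final concentration of 1 × 10^-4 M, and inhibition was determined.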

Row | Compound | IC50
9 | NNc1nc2ccccc2nc1Cc1ccc(Cl)cc1 | 0.0021 µM
10 | Clc1ccc(Cc2nc3ccccc3nc2NCCN2CCOCC2)cc1 | 0.0017 µM
11 | NNc1nc2cc(Cl)c(Cl)cc2nc1Cc1ccccc1 | 0.0076 µM
12 | Clc1cc2nc(Cc3ccccc3)c(NCCN3CCOCC3)nc2cc1Cl | 0.073 µM

The next lines start with the values.

Row | IC50 | Compound
13 | 0.0088 µM | NNc1nc2ccccc2nc1Cc1ccccc1
14 | 0.092 µM | CNCCNc1nc2ccccc2nc1Cc1ccccc1
15 | 0.0037 µM | OCCNc1nc2ccccc2nc1Cc1ccccc1
16 | 0.0013 µM | c1ccc(Cc2nc3ccccc3nc2NCCN2CCOCC2)cc1

What follows are compounds tested against T1, Amine oxidase [flavin-containing] A (assay: Inhibition of rat liver mitochondria MAOA at 100 uM). Conditions: not given.
Summary of the method: as §1

Row | Compound | inhibition at 100 µM
17 | NNc1nc2ccccc2nc1Cc1ccc(Cl)cc1 | 49.5%
18 | Clc1ccc(Cc2nc3ccccc3nc2NCCN2CCOCC2)cc1 | 50.5%
19 | NNc1nc2cc(Cl)c(Cl)cc2nc1Cc1ccccc1 | 42%
20 | Clc1cc2nc(Cc3ccccc3)c(NCCN3CCOCC3)nc2cc1Cl | 40%

More lines, now with the values ahead:

Row | inhibition at 100 µM | Compound
21 | 54.1% | NNc1nc2ccccc2nc1Cc1ccccc1
22 | 40.9% | CNCCNc1nc2ccccc2nc1Cc1ccccc1
23 | 46% | OCCNc1nc2ccccc2nc1Cc1ccccc1
24 | 46.1% | c1ccc(Cc2nc3ccccc3nc2NCCN2CCOCC2)cc1

The compounds below were run against T2, Amine oxidase [flavin-containing] B (Rattus norvegicus, UniProt P19643) (assay: Inhibition of rat liver mitochondria MAOB). Conditions: not given.
T2 sequence (P19643 whole entry): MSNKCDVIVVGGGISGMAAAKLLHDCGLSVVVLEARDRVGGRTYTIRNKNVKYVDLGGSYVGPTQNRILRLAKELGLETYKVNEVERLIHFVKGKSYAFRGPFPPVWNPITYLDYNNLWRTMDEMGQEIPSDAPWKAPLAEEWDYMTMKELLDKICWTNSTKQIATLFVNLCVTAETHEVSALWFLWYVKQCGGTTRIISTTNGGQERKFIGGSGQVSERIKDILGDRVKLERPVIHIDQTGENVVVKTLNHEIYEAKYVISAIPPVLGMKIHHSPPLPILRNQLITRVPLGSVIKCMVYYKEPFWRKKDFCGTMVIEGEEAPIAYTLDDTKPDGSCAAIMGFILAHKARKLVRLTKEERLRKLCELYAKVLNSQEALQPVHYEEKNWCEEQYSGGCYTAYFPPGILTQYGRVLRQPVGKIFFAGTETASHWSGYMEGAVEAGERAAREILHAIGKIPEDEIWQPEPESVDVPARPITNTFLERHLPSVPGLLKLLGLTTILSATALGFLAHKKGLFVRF

Row | Compound | IC50
25 | NNc1nc2ccccc2nc1Cc1ccc(Cl)cc1 | 570 µM
26 | Clc1ccc(Cc2nc3ccccc3nc2NCCN2CCOCC2)cc1 | 360 µM
27 | NNc1nc2cc(Cl)c(Cl)cc2nc1Cc1ccccc1 | 74 µM
28 | Clc1cc2nc(Cc3ccccc3)c(NCCN3CCOCC3)nc2cc1Cl | 960 µM

Further lines, results first:

Row | IC50 | Compound
29 | 840 µM | NNc1nc2ccccc2nc1Cc1ccccc1
30 | 790 µM | CNCCNc1nc2ccccc2nc1Cc1ccccc1
31 | 86 µM | OCCNc1nc2ccccc2nc1Cc1ccccc1
32 | 840 µM | c1ccc(Cc2nc3ccccc3nc2NCCN2CCOCC2)cc1

The compounds below were run on Mus musculus (assay: Toxicity in mouse upto 250 mg/kg, po). Conditions: in vivo.
Assay type: organism-based
Design: dose 250 mg/kg, route oral
Summary of the method: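 Acute oral toxicity was assessed in male mice. Tolerability and mortality were recorded at doses up to […].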

Row | Compound | Activity
33 | NNc1nc2ccccc2nc1Cc1ccccc1 | Non-toxic
34 | CNCCNc1nc2ccccc2nc1Cc1ccccc1 | Non-toxic
35 | NNc1nc2ccccc2nc1Cc1ccc(Cl)cc1 | Non-toxic
36 | Clc1ccc(Cc2nc3ccccc3nc2NCCN2CCOCC2)cc1 | Non-toxic
37 | OCCNc1nc2ccccc2nc1Cc1ccccc1 | Non-toxic
38 | NNc1nc2cc(Cl)c(Cl)cc2nc1Cc1ccccc1 | Non-toxic
39 | c1ccc(Cc2nc3ccccc3nc2NCCN2CCOCC2)cc1 | Non-toxic
40 | Clc1cc2nc(Cc3ccccc3)c(NCCN3CCOCC3)nc2cc1Cl | Non-toxic
